ChEMBL document CHEMBL1671796, “Development of non-peptide ligands of growth factor receptor-bound protein 2-SRC homology 2 domain using molecular modeling and NMR spectroscopy” (J Med Chem, 2011)
The source made the active and inactive calls. The rule behind the calls is not given here.

Columns and labels:
[1] = target: T1, Growth factor receptor-bound protein 2 (Homo sapiens, UniProt P62993); assay: Displacement of biotin-Ahx-PSpYVNVQN from Grb2-SH2 at 5 mM by competition binding assay
Target sequence in this assay (P62993 whole entry, looked up): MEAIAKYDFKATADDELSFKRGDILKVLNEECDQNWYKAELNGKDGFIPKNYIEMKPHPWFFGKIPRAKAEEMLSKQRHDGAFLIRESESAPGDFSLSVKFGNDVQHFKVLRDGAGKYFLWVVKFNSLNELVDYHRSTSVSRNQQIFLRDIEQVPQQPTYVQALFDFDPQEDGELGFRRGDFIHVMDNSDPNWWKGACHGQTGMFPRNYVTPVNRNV

[2] = system: MCF7; assay: Cytotoxicity against HER2-positive human MCF7 cells after 24 hrs by MTT assay; format: functional, cell-based; settings: MCF7, 24 h
In short: (§1)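 Human breast cancer cells tested at 50 and 100 μM: HER2-positive MCF7 and HER2-negative MCF7 and MDA-231. N1 fibroblasts were run alongside at the same two concentrations.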

[3] = system: MCF7; assay: Cytotoxicity against HER2-negative human MCF7 cells after 24 hrs by MTT assay; format: functional, cell-based; in short: as §1
[4] = target: T1, Growth factor receptor-bound protein 2; assay: Inhibition of HER2-Grb2 interaction in HER2-positive human MCF7 cells assessed as decrease in interaction at 50 uM by immunoblotting; format: cell-based; set-up: scale not given: the % may be the effect or the level left
Target sequence in this assay (P62993 whole entry, looked up): as above

[5] = target: T1, Growth factor receptor-bound protein 2; assay: Displacement of biotin-Ahx-PSpYVNVQN from Grb2-SH2 by competition binding assay
Target sequence in this assay (P62993 whole entry): as the sequence (P62993 whole entry, looked up) above

[6] = system: MDA-MB-231; assay: Cytotoxicity against HER2-negative human MDA231 cells after 24 hrs by MTT assay; format: functional, cell-based; in short: as §1

Row | SMILES | inhibition [1] [%] | IC50 [5] [µM] | also measured
1 | CC(=O)N[C@@H](Cc1ccc(OP(=O)(O)O)cc1)C(=O)NCCCN1CCCC1=O | < 10 |  | 
2 | O=C(N[C@@H](Cc1ccc(OP(=O)(O)O)cc1)C(=O)NCCCN1CCCC1=O)c1ccccc1 | < 10 |  | 
3 | CC(=O)N[C@@H](Cc1ccc(OP(=O)(O)O)cc1)C(=O)NCCc1cnc[nH]1 | < 10 |  | 
4 | CC(=O)N[C@@H](Cc1ccc(OP(=O)(O)O)cc1)C(=O)NC1(CCN2CCCNC2=O)CCCCC1 |  | 56 | IC50 [2]: 100 µM; Activity [3]: inactive; Activity [4]: 30%; Activity [6]: inactive
5 | CC(=O)N[C@@H](Cc1ccc(OP(=O)(O)O)cc1)C(=O)NCCN1CCNC1=O | < 10 |  | 
6 | O=C(N[C@@H](Cc1ccc(OP(=O)(O)O)cc1)C(=O)NCCN1CCNC1=O)c1ccccc1 | < 10 |  | 
7 | O=C(O)C[C@@H](Cc1ccc(CP(=O)(O)O)cc1)C(=O)NC1(C(=O)N[C@@H](CC(=O)O)C(=O)NCCCc2cccc3ccccc23)CCCCC1 |  | 0.008 | 
8 | O=C(N[C@@H](Cc1ccc(OP(=O)(O)O)cc1)C(=O)NCCCN1CCCNC1=O)c1ccccc1 | < 10 |  | 
9 | CCCC(=O)N[C@@H](Cc1ccc(OP(=O)(O)O)cc1)C(=O)NCCN1CCNC1=O |  | 1330 | 
10 | CCCC(=O)N[C@@H](Cc1ccc(OP(=O)(O)O)cc1)C(=O)NCCCN1CCCC1=O | < 10 |  | 
11 | CC(=O)N[C@H](Cc1ccc(OP(=O)(O)O)cc1)C(=O)NCCCN1CCCNC1=O | < 10 |  | 
12 | CCCC(=O)N[C@@H](Cc1ccc(OP(=O)(O)O)cc1)C(=O)NCCCN1CCCNC1=O |  | 314 | 
13 | CC(=O)N[C@@H](Cc1ccc(OP(=O)(O)O)cc1)C(=O)NCCCN1CCCNC1=O |  | 174 | 
14 | CC(=O)NC(Cc1ccc(OP(=O)(O)O)cc1)C(=O)NCCCN1CCCNC1=O (racemic) |  | 2310 | 
